In ChEMBL document CHEMBL3580642, “Cytotoxic Bryostatin Derivatives from the South China Sea Bryozoan Bugula neritina” (J Nat Prod, 2015):
Active and inactive are the calls of the source. No cut-off for these calls is given here.

Assays:
SGC-7901 = assay: Cytotoxicity against human SGC7901 cells assessed as reduction in cell viability at 20 ug/ml incubated for 72 hrs by MTT method; assay type: functional, cell-based
Procedure, shortened: (§1)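 Cultures were kept in RPMI-1640 or DMEM with 10% FBS at 37 °C, 5% CO2. Adherent cells were dosed after 12 h attachment, and suspension cells were seeded at 1 × 10^5 cells/mL. Triplicate 72 h exposure was followed by MTT, DMSO solubilisation and OD 490 nm. Activity was scored at a concentration of 20 μg/mL.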

HeLa [1] = assay: Cytotoxicity against human HeLa cells assessed as reduction in cell viability at 20 ug/ml incubated for 72 hrs by MTT method; assay type: functional, cell-based; procedure, shortened: as §1
K562 [2] = assay: Cytotoxicity against human K562 cells assessed as reduction in cell viability at 20 ug/ml incubated for 72 hrs by MTT method; assay type: functional, cell-based; procedure, shortened: as §1
U-937 [3] = assay: Cytotoxicity against human U937 cells assessed as reduction in cell viability at 20 ug/ml incubated for 72 hrs by MTT method; assay type: functional, cell-based; procedure, shortened: as §1
K562 [4] = assay: Cytotoxicity against human K562 cells assessed as reduction in cell viability incubated for 72 hrs by MTT method; assay type: functional, cell-based; settings: K562, 72 h
Procedure, shortened: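 Cells were grown in RPMI-1640 or DMEM with 10% FBS at 37 °C, humidified 5% CO2. Adherent cells attached for 12 h before dosing, and suspension cells were seeded at 1 × 10^5 cells/mL. […] MTT read-out used DMSO solubilisation and OD 490 nm. IC50 came from mean OD versus concentration curves.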

U-937 [5] = assay: Cytotoxicity against human U937 cells assessed as reduction in cell viability incubated for 72 hrs by MTT method; assay type: functional, cell-based; settings: U-937, 72 h
[6] = Cytotoxicity against human SGC7901 cells assessed as reduction in cell viability incubated for 72 hrs by MTT method; settings: SGC-7901, 72 h
HeLa [7] = assay: Cytotoxicity against human HeLa cells assessed as reduction in cell viability incubated for 72 hrs by MTT method

Compound | inhibition (SGC-7901) | inhibition (HeLa [1]) | inhibition (K562 [2]) | inhibition (U-937 [3]) | IC50 (K562 [4]) | IC50 (U-937 [5]) | IC50 [6] | IC50 (HeLa [7])
CCCC(=O)O[C@H]1/C(=C/C(=O)OC)C[C@@H]2C[C@H]([C@@H](C)O)OC(=O)C[C@H](O)C[C@@H]3C[C@H](OC(=O)CC(C)C)C(C)(C)[C@](O)(C[C@@H]4C/C(=C/C(=O)OC)C[C@H](/C=C/C(C)(C)[C@]1(O)O2)O4)O3 | inactive | inactive | inactive | inactive | – | – | – | –
CCCC(=O)O[C@H]1/C(=C/C(=O)OC)C[C@H]2C[C@H]([C@@H](C)O)OC(=O)C[C@H](O)C[C@@H]3C[C@H](OC(=O)C(C)(C)C)C(C)(C)[C@](O)(C[C@@H]4C/C(=C/C(=O)OC)C[C@H](/C=C/[C@H](C)[C@]1(O)O2)O4)O3 | inactive | inactive | – | – | 9.9 µM | 7.7 µM | – | –
COc1cccc2c1C(=O)c1c(O)c3c(c(O)c1C2=O)C[C@@](O)(C(=O)CO)C[C@@H]3O[C@H]1C[C@H](N)[C@H](O)[C@H](C)O1 [DOXORUBICIN] | – | – | – | – | 0.2 µM | – | 0.2 µM | 0.1 µM
CCCC(=O)O[C@H]1/C(=C/C(=O)OC)C[C@H]2C[C@H]([C@@H](C)O)OC(=O)C[C@H](O)C[C@@H]3C[C@H](OC(=O)C(C)(C)C)C(C)(C)[C@](OC)(C[C@@H]4C/C(=C/C(=O)OC)C[C@H](/C=C/C(C)(C)[C@]1(O)O2)O4)O3 | inactive | inactive | inactive | inactive | – | – | – | –
